Where a SMILES comes first, the peptide text is derived from it. Bridges are numbered along the chain shown (N, C = ends).
Legend:
[1] = target: Adenylate cyclase; assay: Adenylate cyclase activity measured as 50% inhibitory concentration; assay type: protein assay
[2] = target: Glucagon receptor (Rattus norvegicus, UniProt P30082); assay: Glucagon receptor binding measured as 50% inhibitory concentration
How it was run: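 Membranes (50 µg protein) were taken from the livers of male Sprague Dawley rats (200-250 g), purified on a sucrose gradient. […] Nonspecific binding was defined with excess unlabeled peptide and subtracted. Run in triplicate, repeated twice.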

[3] = target: Adenylate cyclase (Rattus norvegicus) (UniProt D4A3N4+P26770+Q04400+P26769+Q03343+P40146+Q8CFM9+P21932); assay: Adenylate cyclase activity measured as percentage stimulation; assay type: protein assay; set-up: concentration or dose not given beside the values

Chain of Glucagon receptor (P30082 whole entry): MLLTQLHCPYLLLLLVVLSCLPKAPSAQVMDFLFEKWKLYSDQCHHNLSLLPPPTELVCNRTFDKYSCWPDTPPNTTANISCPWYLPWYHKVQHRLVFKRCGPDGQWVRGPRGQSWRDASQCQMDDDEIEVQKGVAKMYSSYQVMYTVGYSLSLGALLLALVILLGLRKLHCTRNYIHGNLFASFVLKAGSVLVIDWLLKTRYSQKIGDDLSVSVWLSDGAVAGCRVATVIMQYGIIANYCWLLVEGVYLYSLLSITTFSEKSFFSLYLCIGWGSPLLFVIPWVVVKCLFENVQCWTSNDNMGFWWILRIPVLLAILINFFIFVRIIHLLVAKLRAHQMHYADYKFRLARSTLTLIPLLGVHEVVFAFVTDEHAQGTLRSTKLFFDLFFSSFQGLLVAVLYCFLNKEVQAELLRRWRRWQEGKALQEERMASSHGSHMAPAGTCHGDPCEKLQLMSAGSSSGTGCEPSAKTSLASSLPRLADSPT

| Structure (SMILES) | EC50 [1] [nM] | IC50 [2] [nM] | Activity [3] [%] |
| --- | --- | --- | --- |
| CSCC[C@H](NC(=O)[C@H](CC(C)C)NC(=O)[C@H](Cc1c[nH]c2ccccc12)NC(=O)[C@H](CCC(N)=O)NC(=O)[C@@H](NC(=O)[C@H](Cc1ccccc1)NC(=O)[C@H](CC(=O)O)NC(=O)[C@H](CCC(N)=O)NC(=O)[C@H](C)NC(=O)[C@H](CCCN=C(N)N)NC(=O)[C@H](CCCN=C(N)N)NC(=O)[C@H](CO)NC(=O)[C@H](CC(=O)O)NC(=O)[C@H](CC(C)C)NC(=O)[C@H](Cc1ccc(O)cc1)NC(=O)[C@H](CCCCN)NC(=O)[C@H](CO)NC(=O)[C@H](Cc1ccc(O)cc1)NC(=O)[C@H](CC(=O)O)NC(=O)[C@H](CO)NC(=O)[C@H](CS)NC(=O)[C@H](Cc1ccccc1)NC(=O)[C@@H](NC(=O)CNC(=O)[C@H](CCC(N)=O)NC(=O)[C@H](CS)NC(=O)[C@@H](N)Cc1c[nH]cn1)[C@@H](C)O)C(C)C)C(=O)N[C@@H](CC(N)=O)C(=O)N[C@H](C(=O)O)[C@@H](C)O (H-HCQGTFCSDYSKYLDSRRAQDFVQWLMNT-OH) | – | 5.6 | – |
| CSCC[C@H](NC(=O)[C@H](CC(C)C)NC(=O)[C@H](Cc1c[nH]c2ccccc12)NC(=O)[C@H](CCC(N)=O)NC(=O)[C@@H](NC(=O)[C@H](Cc1ccccc1)NC(=O)[C@H](CC(=O)O)NC(=O)[C@H](CCC(N)=O)NC(=O)[C@H](C)NC(=O)[C@H](CCCN=C(N)N)NC(=O)[C@H](CCCN=C(N)N)NC(=O)[C@H](CO)NC(=O)[C@H](CC(=O)O)NC(=O)[C@H](CC(C)C)NC(=O)[C@H](Cc1ccc(O)cc1)NC(=O)[C@H](CCCCN)NC(=O)[C@H](CO)NC(=O)[C@H](Cc1ccc(O)cc1)NC(=O)[C@H](CC(=O)O)NC(=O)[C@H](CO)NC(=O)[C@@H]1CSSC[C@H](NC(=O)[C@@H](N)Cc2c[nH]cn2)C(=O)N[C@@H](CCC(N)=O)C(=O)NCC(=O)N[C@@H]([C@@H](C)O)C(=O)N[C@@H](Cc2ccccc2)C(=O)N1)C(C)C)C(=O)N[C@@H](CC(N)=O)C(=O)N[C@H](C(=O)O)[C@@H](C)O (H-HCQGTFCSDYSKYLDSRRAQDFVQWLMNT-OH; disulfide 2-7) | 9200 | 101 | 23 |
| CSCC[C@H](NC(=O)[C@H](CC(C)C)NC(=O)[C@H](Cc1c[nH]c2ccccc12)NC(=O)[C@H](CCC(N)=O)NC(=O)[C@@H](NC(=O)[C@H](Cc1ccccc1)NC(=O)[C@H](CC(=O)O)NC(=O)[C@H](CCC(N)=O)NC(=O)[C@H](C)NC(=O)[C@H](CCCN=C(N)N)NC(=O)[C@H](CCCN=C(N)N)NC(=O)[C@H](CO)NC(=O)[C@H](CC(=O)O)NC(=O)[C@H](CC(C)C)NC(=O)[C@H](Cc1ccc(O)cc1)NC(=O)[C@H](CCCCN)NC(=O)[C@H](CO)NC(=O)[C@H](Cc1ccc(O)cc1)NC(=O)[C@H](CS)NC(=O)[C@H](CO)NC(=O)[C@@H](NC(=O)[C@H](Cc1ccccc1)NC(=O)[C@@H](NC(=O)[C@H](CS)NC(=O)[C@H](CCC(N)=O)NC(=O)[C@H](CO)NC(=O)[C@@H](N)Cc1c[nH]cn1)[C@@H](C)O)[C@@H](C)O)C(C)C)C(=O)N[C@@H](CC(N)=O)C(=O)N[C@H](C(=O)O)[C@@H](C)O (H-HSQCTFTSCYSKYLDSRRAQDFVQWLMNT-OH) | 295 | 3.6 | 18 |
| CSCC[C@H](NC(=O)[C@H](CC(C)C)NC(=O)[C@H](Cc1c[nH]c2ccccc12)NC(=O)[C@H](CCC(N)=O)NC(=O)[C@@H](NC(=O)[C@H](Cc1ccccc1)NC(=O)[C@H](CC(=O)O)NC(=O)[C@H](CCC(N)=O)NC(=O)[C@H](C)NC(=O)[C@H](CCCNC(=N)N)NC(=O)[C@H](CCCNC(=N)N)NC(=O)[C@H](CO)NC(=O)[C@H](CC(=O)O)NC(=O)[C@H](CC(C)C)NC(=O)[C@H](Cc1ccc(O)cc1)NC(=O)[C@H](CS)NC(=O)[C@H](CO)NC(=O)[C@H](Cc1ccc(O)cc1)NC(=O)[C@H](CC(=O)O)NC(=O)[C@H](CO)NC(=O)[C@H](CS)NC(=O)[C@H](Cc1ccccc1)NC(=O)[C@@H](NC(=O)CNC(=O)[C@H](CCC(N)=O)NC(=O)[C@H](CO)NC(=O)[C@@H](N)Cc1cnc[nH]1)[C@@H](C)O)C(C)C)C(=O)N[C@@H](CC(N)=O)C(=O)N[C@H](C(=O)O)[C@@H](C)O (H-HSQGTFCSDYSCYLDSRRAQDFVQWLMNT-OH) | – | 6.4 | – |

Continued, values first:

| EC50 [1] [nM] | IC50 [2] [nM] | Activity [3] [%] | Structure (SMILES) |
| --- | --- | --- | --- |
| 0.27 | 0.24 | 98 | CSCC[C@H](NC(=O)[C@H](CC(C)C)NC(=O)[C@H](Cc1c[nH]c2ccccc12)NC(=O)[C@H](CCC(N)=O)NC(=O)[C@@H](NC(=O)[C@H](Cc1ccccc1)NC(=O)[C@@H]1CCC(=O)NCCCC[C@H](NC(=O)[C@H](CO)NC(=O)[C@H](CC(=O)O)NC(=O)[C@H](CC(C)C)NC(=O)[C@H](Cc2ccc(O)cc2)NC(=O)[C@H](CCCCN)NC(=O)[C@H](CO)NC(=O)[C@H](Cc2ccc(O)cc2)NC(=O)[C@H](CC(=O)O)NC(=O)[C@H](CO)NC(=O)[C@@H](NC(=O)[C@H](Cc2ccccc2)NC(=O)[C@@H](NC(=O)CNC(=O)[C@H](CCC(N)=O)NC(=O)[C@H](CO)NC(=O)[C@@H](N)Cc2c[nH]cn2)[C@@H](C)O)[C@@H](C)O)C(=O)N[C@@H](CCCN=C(N)N)C(=O)N[C@@H](C)C(=O)N[C@@H](CCC(N)=O)C(=O)N1)C(C)C)C(=O)N[C@@H](CC(N)=O)C(=O)N[C@H](C(=O)O)[C@@H](C)O |
| 47 | – | 17 | CSCC[C@H](NC(=O)[C@H](CC(C)C)NC(=O)[C@H](Cc1c[nH]c2ccccc12)NC(=O)[C@H](CCC(N)=O)NC(=O)[C@@H](NC(=O)[C@H](Cc1ccccc1)NC(=O)[C@H](CC(=O)O)NC(=O)[C@H](CCC(N)=O)NC(=O)[C@H](C)NC(=O)[C@H](CCCN=C(N)N)NC(=O)[C@H](CCCN=C(N)N)NC(=O)[C@H](CO)NC(=O)[C@H](CC(=O)O)NC(=O)[C@H](CC(C)C)NC(=O)[C@H](Cc1ccc(O)cc1)NC(=O)[C@H](CCCCN)NC(=O)[C@@H]1CCC(=O)NCCCC[C@H](NC(=O)[C@H](Cc2ccccc2)NC(=O)[C@@H](NC(=O)CNC(=O)[C@H](CCC(N)=O)NC(=O)[C@H](CO)NC(=O)[C@@H](N)Cc2c[nH]cn2)[C@@H](C)O)C(=O)N[C@@H](CO)C(=O)N[C@@H](CC(=O)O)C(=O)N[C@@H](Cc2ccc(O)cc2)C(=O)N1)C(C)C)C(=O)N[C@@H](CC(N)=O)C(=O)N[C@H](C(=O)O)[C@@H](C)O (H-HSQGTFKSDYEKYLDSRRAQDFVQWLMNT-OH; lactam 7-11) |
| – | 13.6 | – | CSCC[C@H](NC(=O)[C@H](CC(C)C)NC(=O)[C@H](Cc1c[nH]c2ccccc12)NC(=O)[C@H](CCC(N)=O)NC(=O)[C@@H](NC(=O)[C@H](Cc1ccccc1)NC(=O)[C@H](CC(=O)O)NC(=O)[C@H](CCC(N)=O)NC(=O)[C@H](C)NC(=O)[C@H](CCCNC(=N)N)NC(=O)[C@H](CCCNC(=N)N)NC(=O)[C@H](CO)NC(=O)[C@H](CC(=O)O)NC(=O)[C@H](CC(C)C)NC(=O)[C@H](Cc1ccc(O)cc1)NC(=O)[C@H](CCCCN)NC(=O)[C@@H]1CCC(=O)NCCCC[C@H](NC(=O)[C@H](Cc2ccccc2)NC(=O)[C@@H](NC(=O)CNC(=O)[C@H](CCC(N)=O)NC(=O)[C@H](CO)NC(=O)[C@@H](N)Cc2cnc[nH]2)[C@@H](C)O)C(=O)N[C@@H](CO)C(=O)N[C@@H](CC(=O)O)C(=O)N[C@@H](Cc2ccc(O)cc2)C(=O)N1)C(C)C)C(=O)N[C@@H](CC(N)=O)C(=O)N[C@H](C(=O)O)[C@@H](C)O (H-HSQGTFKSDYEKYLDSRRAQDFVQWLMNT-OH; lactam 7-11) |
